# Results reported in ChEMBL document CHEMBL3868592, “Analogues of Marine Guanidine Alkaloids Are in Vitro Effective against Trypanosoma cruzi and Selectively Eliminate Leishmania (L.) infantum Intracellular Amastigotes” (J Nat Prod, 2016).
# Active and inactive are the calls of the source. The rule behind the calls is not given here.
# Key:
# Peritoneal macrophage [1] = assay: Antiinflammatory activity in BALB/c mouse peritoneal macrophages assessed as decrease in MCP-1 release at 30 uM after 48 hrs by flow cytometric analysis; format: functional
# Method in brief: (§1)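 Peritoneal macrophages from BALB/c mice seeded at 1.5×10^5 cells/well; after 24 h, infected where applicable with L. infantum spleen-derived amastigotes at 1:10 (macrophage:amastigote). After 24 h, cocultured where applicable with splenocytes at 6:1. Compound added for 48 h. Supernatant cytokines quantified with an inflammatory cytometric bead array by flow cytometry. Sham-treated infected macrophages served as reference.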
# Trypanosoma cruzi = assay: Antitrypanosomal activity against Trypanosoma cruzi Y trypomastigote forms infected in monkey LLC-MK2 cells assessed as reduction in parasite viability after 24 hrs by resazurin assay; format: functional, cell-based; details: LLC-MK2, 24 h
# Method in brief: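 Y-strain trypomastigotes from LLC-MK2 cultures seeded at 1×10^6/well in RPMI-1640. Compounds up to 150 μM, 24 h at 37 °C, 5% CO2. Viability by resazurin (0.011% in PBS), read at 570 nm against drug-free and cell-free wells; 0.5% DMSO control. IC50 by sigmoidal dose-response curve fitting.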
# Leishmania infantum [2] = assay: Antileishmanial activity against Leishmania infantum MHOM/BR/1972/LD promastigote forms […] assessed as reduction in parasite viability after 48 hrs by MTT assay; format: functional
# Method in brief: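 Late-growth-phase promastigotes (passage 5) seeded at 1×10^6/well in M-199. Compounds dissolved in DMSO, tested up to 100 μM, 48 h at 24 °C. Viability by MTT, OD 570 nm, against drug-free (100%) and cell-free blank wells; 0.5% DMSO control. IC50 from sigmoidal dose-response curves; ≥2 independent assays.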
# Leishmania infantum [3] = assay: Antileishmanial activity against Leishmania infantum MHOM/BR/1972/LD amastigote forms infected in BALB/c mouse peritoneal macrophages assessed as reduction in parasite viability after 120 hrs by giemsa staining based light microscopy; format: functional
# Method in brief: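 BALB/c peritoneal macrophages seeded at 1×10^5/well for 24 h, then infected with hamster spleen-derived amastigotes (1:10 macrophage:amastigote, 24 h, 37 °C, 5% CO2). Compound exposure for 120 h, highest 100 μM. Cells MeOH-fixed and Giemsa-stained; infected macrophages counted out of 400 cells. IC50 from sigmoidal dose-response; at least two independent assays.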
# [4] = Cytotoxicity against mouse NCTC-929 cells assessed as decrease in cell viability after 48 hrs by MTT assay; format: toxicity
# Method in brief: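 NCTC clone 929 murine cells seeded at 6×10^4/well. Compound up to 150 μM for 48 h at 37 °C, 5% CO2. Viability read by MTT. CC50 from sigmoidal dose-response; mean of at least two independent experiments.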
# [5] = Selectivity index, ratio of CC50 for mouse NCTC-929 cells to IC50 for Leishmania infantum MHOM/BR/1972/LD amastigote forms infected in BALB/c mouse macrophages; format: functional
# [6] = Selectivity index, ratio of CC50 for mouse NCTC-929 cells to IC50 for Trypanosoma cruzi Y trypomastigote form infected in monkey LLC-MK2 cells; format: functional
# Leishmania infantum [7] = assay: Induction of plasma membrane permeability in Leishmania infantum MHOM/BR/1972/LD promastigote form assessed as increase in fluorescence intensity at 57 uM measured every 20 mins for 60 mins by SYTOX green dye based fluorimetric assay relative to control; format: functional
# Method in brief: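 Late-growth-phase promastigotes (passage 7) washed in PBS, seeded at 2×10^6/well and loaded with 1 μM SYTOX Green for 15 min at 24 °C. Compound added; fluorescence (ex 485/em 520 nm) read every 20 min over 60 min. 0.1% Triton X-100 defined maximal permeabilization. Background, DMSO, untreated and cell-free controls included. Triplicates.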
# Peritoneal macrophage [8] = assay: Antiinflammatory activity in BALB/c mouse peritoneal macrophages infected with Leishmania infantum MHOM/BR/1972/LD amastigote form assessed as decrease in MCP-1 release at 30 uM after 48 hrs by flow cytometric analysis; format: functional; method in brief: as §1
# Peritoneal macrophage [9] = assay: Antiinflammatory activity in BALB/c mouse peritoneal macrophages assessed as decrease in INF-gamma release at 30 uM after 48 hrs by flow cytometric analysis; format: functional; method in brief: as §1
# Peritoneal macrophage [10] = assay: Antiinflammatory activity in BALB/c mouse peritoneal macrophages infected with Leishmania infantum MHOM/BR/1972/LD amastigote form assessed as decrease in INF-gamma release at 30 uM after 48 hrs by flow cytometric analysis; format: functional; method in brief: as §1
# Peritoneal macrophage [11] = assay: Antiinflammatory activity in BALB/c mouse peritoneal macrophages infected with Leishmania infantum MHOM/BR/1972/LD amastigote form cocultivated with splenocytes assessed as decrease in MCP-1 release at 30 uM after 48 hrs by flow cytometric analysis; format: functional; method in brief: as §1
# Peritoneal macrophage [12] = assay: Antiinflammatory activity in BALB/c mouse peritoneal macrophages infected with Leishmania infantum MHOM/BR/1972/LD amastigote form cocultivated with splenocytes assessed as decrease in INF-gamma release at 30 uM after 48 hrs by flow cytometric analysis; format: functional; method in brief: as §1
# Splenocyte = assay: Antiinflammatory activity in splenocytes (unknown origin) assessed as decrease in MCP1 release at 30 uM after 48 hrs by flow cytometric analysis; format: functional, cell-based
# Leishmania infantum [13] = assay: Induction of mitochondrial membrane potential loss in Leishmania infantum MHOM/BR/1972/LD promastigote form at 57 uM incubated for 60 mins by rhodamine-123 dye based fluorimetric assay; format: functional
# Method in brief: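 Promastigotes (2×10^6/mL) in HBSS-glucose exposed to compound for 60 min at 25 °C. Rhodamine-123 (0.3 μg/mL) then added, cells washed and resuspended in HBSS-Glc, and fluorescence read at ex 485/em 520 nm. Sodium azide 10 mM as positive control; background, DMSO and untreated controls included. Triplicates.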
# Leishmania infantum [14] = assay: Induction of ROS generation in Leishmania infantum MHOM/BR/1972/LD promastigote form at 57 uM incubated for […] by H2DCF-DA probe based fluorimetric assay relative to sodium azide; format: functional
# Method in brief: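 Promastigotes (2 × 10^6/well) washed in HBSS and exposed to compound for 60 min, then loaded with 5 μM H2DCFDA for 15 min. Fluorescence read at ex 485/em 520 nm. Sodium azide (10 mM) served as positive control. Controls were compound background fluorescence, DMSO, untreated promastigotes and cell-free medium. Run in triplicate.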
# Peritoneal macrophage [15] = assay: Antiinflammatory activity in BALB/c mouse peritoneal macrophages co-cultivated with splenocytes assessed as decrease in INF-gamma release at 30 uM after 48 hrs by flow cytometric analysis; format: functional; method in brief: as §1
# Peritoneal macrophage [16] = assay: Antiinflammatory activity in BALB/c mouse peritoneal macrophages co-cultivated with splenocytes assessed as decrease in MCP-1 release at 30 uM after 48 hrs by flow cytometric analysis; format: functional; method in brief: as §1
smiles,measurement,setting,value
C[C@@H]1C[C@@H]2CC[C@@H]3C[C@H](CCCCOCc4ccccc4)NC(=[NH+]1)N32.F[B-](F)(F)F,Activity,Peritoneal macrophage [1],Active
same,IC50,Trypanosoma cruzi,41 µM
same,IC50,Leishmania infantum [2],57 µM
same,IC50,Leishmania infantum [3],5 µM
same,CC50 at 48 h,[4],138 µM
same,Ratio CC50/IC50,[5],25
same,Ratio CC50/IC50,[6],3
same,Activity,Leishmania infantum [7],25%
same,Activity,Peritoneal macrophage [8],Active
same,Activity,Peritoneal macrophage [9],Active
same,Activity,Peritoneal macrophage [10],Active
same,Activity,Peritoneal macrophage [11],Active
same,Activity,Peritoneal macrophage [12],Active
same,Activity,Splenocyte,Active
same,Activity,Leishmania infantum [13],70%
same,fold change (FC),Leishmania infantum [14],3
same,Activity,Peritoneal macrophage [15],Active
same,Activity,Peritoneal macrophage [16],Active
